Values after ≈ are worked out from the molar mass of the structure shown.
Tests used:
Assay type in all cases: functional
[1] = system: Staphylococcus aureus; test: Antibacterial activity against fusidic acid-resistant, methicillin-resistant Staphylococcus aureus after 16 to 20 hrs by CLSI agar dilution method
Summary of the method: (§1)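 Clinical isolates collected at a Taiwanese teaching hospital, 2002–2007. Inoculum was made by direct colony suspension to 0.5 McFarland. 10^4 CFU/spot was applied by Steers replicator onto Mueller-Hinton agar containing fusidic acid at 0.03 to 128 μg/ml. Plates were incubated at 33 to 35°C for 16–20 h. S. aureus ATCC 29213 served as control. Resistance breakpoint was 2 μg/ml.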

[2] = system: Staphylococcus aureus; test: Antibacterial activity against fusidic acid-resistant Staphylococcus aureus harboring A376V in domain 2 and L456F mutation in domain 3 of EF-G encoded by fusA gene after 16 to 20 hrs by CLSI agar dilution method; summary of the method: as §1
[3] = system: Staphylococcus aureus; test: Antibacterial activity against fusidic acid-resistant Staphylococcus aureus harboring E444K mutation in domain 3 of EF-G encoded by fusA gene after 16 to 20 hrs by CLSI agar dilution method; summary of the method: as §1
[4] = system: Staphylococcus aureus; test: Antibacterial activity against Staphylococcus aureus harboring L461S mutation in domain 3 of EF-G encoded by fusA gene after 16 to 20 hrs by CLSI agar dilution method; summary of the method: as §1
[5] = system: Staphylococcus aureus; test: Antibacterial activity against methicillin-susceptible Staphylococcus aureus harboring M651I mutation in domain 5 of EF-G encoded by fusA gene after 16 to 20 hrs by CLSI agar dilution method
Summary of the method: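 Agar dilution per CLSI on Mueller-Hinton agar, fusidic acid 0.03 to 128 μg/ml. Inoculum from direct colony suspension adjusted to 0.5 McFarland, 104 CFU/spot applied by Steers replicator. Plates incubated 33 to 35°C for 16 to 20 h. S. aureus ATCC 29213 as control strain; resistance breakpoint 2 μg/ml.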

[6] = system: Staphylococcus aureus; test: Antibacterial activity against fusidic acid-resistant, methicillin-susceptible Staphylococcus aureus after 16 to 20 hrs by CLSI agar dilution method
Summary of the method: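 Clinical isolates from a Taiwan teaching hospital, 2002–2007. CLSI agar dilution: colonies suspended directly to 0.5 McFarland, and 10^4 CFU/spot applied by Steers replicator to Mueller-Hinton agar containing fusidic acid at 0.03 to 128 μg/ml. Plates incubated 16 to 20 h at 33 to 35°C. S. aureus ATCC 29213 used as control; resistance breakpoint 2 μg/ml.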

[7] = system: Staphylococcus aureus; test: Antibacterial activity against Staphylococcus aureus harboring G451V mutation in domain 3 of EF-G encoded by fusA gene after 16 to 20 hrs by CLSI agar dilution method; summary of the method: as §1
[8] = system: Staphylococcus aureus; test: Antibacterial activity against methicillin-susceptible Staphylococcus aureus harboring P478S mutation in domain 3 of EF-G encoded by fusA gene after 16 to 20 hrs by CLSI agar dilution method; summary of the method: as §1
[9] = system: Staphylococcus aureus; test: Antibacterial activity against fusidic acid-resistant Staphylococcus aureus harboring A67T in domain 1 and H457Y mutation in domain 3 of EF-G encoded by fusA gene after 16 to 20 hrs by CLSI agar dilution method; summary of the method: as §1
[10] = system: Staphylococcus aureus; test: Antibacterial activity against Staphylococcus aureus harboring M453I mutation in domain 3 of EF-G encoded by fusA gene after 16 to 20 hrs by CLSI agar dilution method; summary of the method: as §1
[11] = system: Staphylococcus aureus; test: Antibacterial activity against Staphylococcus aureus harboring […] and C473S mutations in domain 3 of EF-G encoded by fusA gene after 16 to 20 hrs by CLSI agar dilution method; summary of the method: as §1
[12] = system: Staphylococcus aureus; test: Antibacterial activity against Staphylococcus aureus harboring P406L mutation in domain 3 of EF-G encoded by fusA gene after 16 to 20 hrs by CLSI agar dilution method; summary of the method: as §1
[13] = system: Staphylococcus aureus; test: Antibacterial activity against fusidic acid-resistant Staphylococcus aureus harboring H457Y mutation in domain 3 of EF-G encoded by fusA gene after 16 to 20 hrs by CLSI agar dilution method; summary of the method: as §1
[14] = system: Staphylococcus aureus; test: Antibacterial activity against fusidic acid-resistant Staphylococcus aureus harboring A70V in domain 1 and H457Y mutation in domain 3 of EF-G encoded by fusA gene after 16 to 20 hrs by CLSI agar dilution method; summary of the method: as §1
[15] = system: Staphylococcus aureus; test: Antibacterial activity against fusidic acid-resistant Staphylococcus aureus harboring L461K mutation in domain 3 of EF-G encoded by fusA gene after 16 to 20 hrs by CLSI agar dilution method; summary of the method: as §1
[16] = system: Staphylococcus aureus; test: Antibacterial activity against fusidic acid-resistant Staphylococcus aureus harboring E444V and L461F mutations in domain 3 of EF-G encoded by fusA gene after 16 to 20 hrs by CLSI agar dilution method; summary of the method: as §1
[17] = system: Staphylococcus aureus; test: Antibacterial activity against fusidic acid-resistant methicillin-susceptible Staphylococcus aureus harboring P404L mutation in domain 3 of EF-G encoded by fusA gene after 16 to 20 hrs by CLSI agar dilution method; summary of the method: as §1
[18] = system: Staphylococcus aureus; test: Antibacterial activity against fusidic acid-resistant Staphylococcus aureus harboring H457Q and L461F mutations in domain 3 of EF-G encoded by fusA gene after 16 to 20 hrs by CLSI agar dilution method; summary of the method: as §1
[19] = system: Staphylococcus aureus; test: Antibacterial activity against fusidic acid-resistant Staphylococcus aureus harboring R76C in domain 1 and H457Y mutation in domain 3 of EF-G encoded by fusA gene after 16 to 20 hrs by CLSI agar dilution method; summary of the method: as §1
[20] = system: Staphylococcus aureus; test: Antibacterial activity against fusidic acid-resistant Staphylococcus aureus harboring A71V in domain 1 and P404L mutation in domain 3 of EF-G encoded by fusA gene after 16 to 20 hrs by CLSI agar dilution method; summary of the method: as §1
[21] = system: Staphylococcus aureus; test: Antibacterial activity against fusidic acid-resistant methicillin-resistant Staphylococcus aureus harboring P404L mutation in domain 3 of EF-G encoded by fusA gene after 16 to 20 hrs by CLSI agar dilution method; summary of the method: as §1
[22] = system: Staphylococcus aureus; test: Antibacterial activity against fusidic acid-resistant Staphylococcus aureus harboring H457Q mutation in domain 3 of EF-G encoded by fusA gene after 16 to 20 hrs by CLSI agar dilution method; summary of the method: as §1
[23] = system: Staphylococcus aureus; test: Antibacterial activity against fusidic acid-resistant Staphylococcus aureus harboring H457Q and L461K mutations in domain 3 of EF-G encoded by fusA gene after 16 to 20 hrs by CLSI agar dilution method; summary of the method: as §1
[24] = system: Staphylococcus aureus; test: Antibacterial activity against fusidic acid-resistant Staphylococcus aureus harboring M16I in domain 1 and H457Y mutation in domain 3 of EF-G encoded by fusA gene after 16 to 20 hrs by CLSI agar dilution method; summary of the method: as §1

In the case of `CC(=O)O[C@H]1C[C@@]2(C)[C@@H](C[C@@H](O)[C@H]3[C@@]4(C)CC[C@@H](O)[C@@H](C)[C@@H]4CC[C@@]32C)/C1=C(\CCC=C(C)C)C(=O)O` [FUSIDIC ACID], the MIC50 [1] is reported as 32 µg/mL (≈ 61.9 µM), the MIC90 [1] is reported as > 128 µg/mL and the MIC [2] is reported as 32 µg/mL (≈ 61.9 µM). It also gave an MIC [3] of 16 µg/mL (≈ 31 µM), an MIC [4] of 4 µg/mL (≈ 7.74 µM) and an MIC [5] of 2 µg/mL (≈ 3.87 µM). The MIC50 [6] was 8 µg/mL (≈ 15.5 µM), the MIC90 [6] was 16 µg/mL (≈ 31 µM) and the MIC [7] was 8 µg/mL (≈ 15.5 µM). The MIC [8] was 8 µg/mL (≈ 15.5 µM), the MIC [9] was 128 µg/mL (≈ 248 µM) and the MIC [10] was 8 µg/mL (≈ 15.5 µM). For the same compound, the MIC [11] was > 128 µg/mL, the MIC [12] was 16 µg/mL (≈ 31 µM) and the MIC [13] was 128 µg/mL (≈ 248 µM). The MIC [14] was > 128 µg/mL, the MIC [15] was > 128 µg/mL and the MIC [16] was 32 µg/mL (≈ 61.9 µM). For the same compound, the MIC [17] was 16 µg/mL (≈ 31 µM), the MIC [18] was 128 µg/mL (≈ 248 µM) and the MIC [19] was > 128 µg/mL. For the same compound, the MIC [20] was 8 µg/mL (≈ 15.5 µM), the MIC [21] was 8 µg/mL (≈ 15.5 µM) and the MIC [22] was 8 µg/mL (≈ 15.5 µM). The MIC [23] was > 128 µg/mL and the MIC [24] was 16 µg/mL (≈ 31 µM).

— ChEMBL document CHEMBL1671767, “Fusidic acid resistance determinants in Staphylococcus aureus clinical isolates” (2010)
